Activity calls are given as the source filed them. The rule behind the calls is not given here.
How the values were obtained:
[1] = test system: Rattus norvegicus; assay: Metabolic epimerization in Sprague-Dawley rat assessed as formation of [R]-2-((1S,2S,4R)-bicyclo[2.2.1]heptan-2-ylamino)-5-5iospropylthiazol-4(5H)-one at 10 mg/kg, po up to 24 hrs by LC-MS/MS analysis; format: ADME, organism-based; design: dose 10 mg/kg, route oral; settings: in vivo
In short: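 Sprague-Dawley rats (n = 2/group) dosed orally at 10 mg/kg. Plasma taken predose and at intervals up to 24 h. Diastereomers separated by HPLC, quantified by positive-ion ESI MS/MS with single ion monitoring. AUC ratio of epimer to parent calculated.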

[2] = test system: Rattus norvegicus; assay: Metabolic epimerization in Sprague-Dawley rat assessed as formation of [R]-2-((1S,2S,4R)-bicyclo[2.2.1]heptan-2-ylamino)-5-5iospropylthiazol-4(5H)-one at 10 mg/kg up to 24 hrs by LC-MS/MS analysis; settings: in vivo
[3] = Bioavailability in CD1 mouse at 5 mg/kg, iv or 30 mg/kg, po; format: ADME, organism-based; settings: in vivo
In short: (§1)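 iv: mouse 5, rat 2, dog 3, monkey 2 mg/kg in 10% dimethylacetamide/23% water/67% PEG 400. po: mouse 30, rat 10, monkey 10 mg/kg in 0.1% Tween-80/0.5% CMC in water; dog 10 mg/kg in the iv vehicle. Plasma sampled at various time points for drug levels. Half-life is terminal.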

[4] = test system: Mus musculus; assay: Ex vivo inhibition of 11beta-HSD1 in high fat diet-fed C57BL/6 mouse inguinal fat at 50 mg/kg, po measured at 4 hrs by ELISA; format: functional; settings: C57BL/6, 4 h
[5] = Terminal half life in Sprague-Dawley rat at 2 mg/kg, iv or 10 mg/kg, po; settings: in vivo, read-out: beta t1/2 (converted)
[6] = target: Cytochrome P450 2C19 (Homo sapiens, UniProt P33261); assay: Inhibition of CYP2C19; format: ADME
Chain of Cytochrome P450 2C19 (P33261 whole entry): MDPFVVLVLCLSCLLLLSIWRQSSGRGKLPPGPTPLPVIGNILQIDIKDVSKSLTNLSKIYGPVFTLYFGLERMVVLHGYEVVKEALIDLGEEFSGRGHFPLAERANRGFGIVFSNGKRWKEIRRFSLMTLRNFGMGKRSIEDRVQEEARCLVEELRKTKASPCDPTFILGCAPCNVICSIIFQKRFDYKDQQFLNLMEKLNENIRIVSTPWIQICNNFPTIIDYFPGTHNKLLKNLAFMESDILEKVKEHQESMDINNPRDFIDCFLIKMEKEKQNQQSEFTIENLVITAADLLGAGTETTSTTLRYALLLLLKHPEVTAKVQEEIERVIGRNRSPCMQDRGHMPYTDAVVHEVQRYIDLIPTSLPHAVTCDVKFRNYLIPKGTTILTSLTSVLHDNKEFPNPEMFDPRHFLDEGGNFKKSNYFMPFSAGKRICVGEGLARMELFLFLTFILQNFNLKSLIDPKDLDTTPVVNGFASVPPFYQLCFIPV

[7] = test system: Mus musculus; assay: Antidiabetic activity in diet-induced obese mouse assessed as decrease in fed blood glucose level at 25 to 50 mg/kg, po administered via gavage BID for 13 days measured after day 13 by glucose tolerance test; format: functional, organism-based
In short: (§2)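 Male C57BL/6 mice on high-fat diet from 3 weeks of age for 12 weeks (DIO), grouped n = 11-12 by pretreatment glucose and body weight. Oral gavage 25 or 50 mg/kg b.i.d. (half dose morning, half afternoon) or vehicle (0.1% Tween-80, 0.5% CMC in water) for 13-14 days. Fed blood glucose by glucose meter, plasma insulin by radioimmunoassay, body weight at study end.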

[8] = Metabolic stability in liver microsomes; format: ADME, Microsome
[9] = Bioavailability in Beagle dog at 3 mg/kg, iv or 10 mg/kg, po; settings: in vivo
[10] = target: T1, 11-beta-hydroxysteroid dehydrogenase type 2 (Homo sapiens, UniProt P80365); assay: Inhibition of 11beta-HSD2
T1 sequence (P80365 whole entry): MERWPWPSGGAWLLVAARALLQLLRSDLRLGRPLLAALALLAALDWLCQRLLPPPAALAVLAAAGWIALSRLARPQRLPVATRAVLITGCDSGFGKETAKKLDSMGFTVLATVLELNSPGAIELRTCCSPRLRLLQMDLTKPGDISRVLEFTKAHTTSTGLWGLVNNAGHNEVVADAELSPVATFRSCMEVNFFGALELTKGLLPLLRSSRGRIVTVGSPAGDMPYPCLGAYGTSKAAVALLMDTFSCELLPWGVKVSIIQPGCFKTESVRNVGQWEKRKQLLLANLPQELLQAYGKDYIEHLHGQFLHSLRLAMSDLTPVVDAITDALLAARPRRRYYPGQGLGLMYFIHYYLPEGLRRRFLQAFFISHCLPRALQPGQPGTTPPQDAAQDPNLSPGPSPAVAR

[11] = test system: Mus musculus; assay: Antidiabetic activity in diet-induced obese mouse assessed as mild improvement of glucose tolerance at 25 to 50 mg/kg, po BID for 13 days measured on day 14 after 12 hrs of fasting by glucose tolerance test
[12] = test system: Mus musculus; assay: Ex vivo inhibition of 11beta-HSD1 in high fat diet-fed C57BL/6 mouse inguinal fat at 5 mg/kg, po measured at 8 hrs by ELISA; format: functional; settings: C57BL/6, 8 h
[13] = Clearance in cynomolgus monkey at 2 mg/kg, iv or 10 mg/kg, po; settings: in vivo
[14] = test system: Mus musculus; assay: Ex vivo inhibition of 11beta-HSD1 in high fat diet-fed C57BL/6 mouse inguinal fat at 5 mg/kg, po measured at 4 hrs by ELISA; format: functional; settings: C57BL/6, 4 h
[15] = Volume of distribution at steady state in cynomolgus monkey at 2 mg/kg, iv or 10 mg/kg, po; settings: in vivo, read-out: Vdss
[16] = test system: Mus musculus; assay: Ex vivo inhibition of 11beta-HSD1 in high fat diet-fed C57BL/6 mouse inguinal fat at 15 mg/kg, po measured at 4 hrs by ELISA; format: functional; settings: C57BL/6, 4 h
[17] = target: Cytochrome P450 2D6 (Homo sapiens, UniProt P10635); assay: Inhibition of CYP2D6; format: ADME
Chain of Cytochrome P450 2D6 (P10635 whole entry): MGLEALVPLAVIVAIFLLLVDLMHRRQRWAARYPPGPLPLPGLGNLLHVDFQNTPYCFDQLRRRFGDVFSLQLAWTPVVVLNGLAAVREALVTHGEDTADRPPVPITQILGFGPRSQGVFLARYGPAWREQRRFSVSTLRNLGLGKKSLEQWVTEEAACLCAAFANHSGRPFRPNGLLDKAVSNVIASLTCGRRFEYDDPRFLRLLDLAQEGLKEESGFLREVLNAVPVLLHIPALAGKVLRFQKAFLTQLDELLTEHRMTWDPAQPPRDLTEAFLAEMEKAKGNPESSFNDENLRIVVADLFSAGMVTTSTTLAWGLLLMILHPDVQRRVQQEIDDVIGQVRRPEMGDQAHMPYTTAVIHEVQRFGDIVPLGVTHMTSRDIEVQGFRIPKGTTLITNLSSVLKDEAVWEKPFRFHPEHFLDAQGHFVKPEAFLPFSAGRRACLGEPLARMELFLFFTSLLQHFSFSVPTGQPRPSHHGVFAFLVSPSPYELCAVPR

[18] = Clearance in Sprague-Dawley rat at 2 mg/kg, iv or 10 mg/kg, po; settings: in vivo
[19] = Bioavailability in Sprague-Dawley rat at 2 mg/kg, iv or 10 mg/kg, po; settings: in vivo
[20] = test system: Mus musculus; assay: Ex vivo inhibition of 11beta-HSD1 in high fat diet-fed C57BL/6 mouse inguinal fat at 50 mg/kg, po measured at 8 hrs by ELISA; format: functional; settings: C57BL/6, 8 h
[21] = Terminal half life in Beagle dog at 3 mg/kg, iv or 10 mg/kg, po; settings: in vivo, read-out: beta t1/2 (converted)
[22] = target: Cytochrome P450 3A4 (Homo sapiens, UniProt P08684); assay: Inhibition of CYP3A4; format: ADME
Chain of Cytochrome P450 3A4 (P08684 whole entry): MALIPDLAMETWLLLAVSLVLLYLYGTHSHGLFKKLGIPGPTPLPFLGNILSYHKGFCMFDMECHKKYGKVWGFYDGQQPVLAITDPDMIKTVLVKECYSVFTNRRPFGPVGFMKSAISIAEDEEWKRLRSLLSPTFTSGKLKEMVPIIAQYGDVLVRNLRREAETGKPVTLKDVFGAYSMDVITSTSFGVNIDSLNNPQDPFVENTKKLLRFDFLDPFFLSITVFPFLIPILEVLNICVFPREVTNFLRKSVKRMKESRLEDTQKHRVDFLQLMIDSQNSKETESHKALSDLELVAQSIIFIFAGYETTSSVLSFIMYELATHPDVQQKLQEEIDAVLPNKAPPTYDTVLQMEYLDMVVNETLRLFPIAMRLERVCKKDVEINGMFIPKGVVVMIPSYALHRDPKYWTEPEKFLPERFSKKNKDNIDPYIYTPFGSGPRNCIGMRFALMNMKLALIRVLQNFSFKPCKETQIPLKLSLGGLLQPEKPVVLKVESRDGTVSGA

[23] = Volume of distribution at steady state in CD1 mouse at 5 mg/kg, iv or 30 mg/kg, po; format: ADME, organism-based; settings: in vivo, read-out: Vdss; in short: as §1
[24] = target: T2, Cytochrome P450 1A2 (Homo sapiens, UniProt P05177); assay: Inhibition of CYP1A2; format: ADME
T2 sequence (P05177 whole entry): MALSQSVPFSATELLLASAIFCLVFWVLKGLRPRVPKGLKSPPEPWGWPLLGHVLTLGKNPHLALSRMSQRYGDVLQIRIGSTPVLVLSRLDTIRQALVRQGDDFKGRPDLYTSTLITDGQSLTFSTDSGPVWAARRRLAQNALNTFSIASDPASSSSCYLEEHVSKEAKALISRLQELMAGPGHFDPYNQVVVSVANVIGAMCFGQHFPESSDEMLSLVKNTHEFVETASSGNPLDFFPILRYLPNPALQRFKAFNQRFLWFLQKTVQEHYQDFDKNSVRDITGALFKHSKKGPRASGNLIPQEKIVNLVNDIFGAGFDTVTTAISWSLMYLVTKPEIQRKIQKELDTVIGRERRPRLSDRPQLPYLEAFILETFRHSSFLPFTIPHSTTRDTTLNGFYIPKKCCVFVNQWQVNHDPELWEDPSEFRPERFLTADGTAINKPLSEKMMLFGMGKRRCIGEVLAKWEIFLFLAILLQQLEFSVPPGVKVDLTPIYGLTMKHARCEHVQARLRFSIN

[25] = Clearance in Beagle dog at 3 mg/kg, iv or 10 mg/kg, po; settings: in vivo
[26] = target: T3, Glucocorticoid receptor (Homo sapiens, UniProt P04150); assay: Inhibition of glucocorticoid receptor
T3 sequence (P04150 whole entry): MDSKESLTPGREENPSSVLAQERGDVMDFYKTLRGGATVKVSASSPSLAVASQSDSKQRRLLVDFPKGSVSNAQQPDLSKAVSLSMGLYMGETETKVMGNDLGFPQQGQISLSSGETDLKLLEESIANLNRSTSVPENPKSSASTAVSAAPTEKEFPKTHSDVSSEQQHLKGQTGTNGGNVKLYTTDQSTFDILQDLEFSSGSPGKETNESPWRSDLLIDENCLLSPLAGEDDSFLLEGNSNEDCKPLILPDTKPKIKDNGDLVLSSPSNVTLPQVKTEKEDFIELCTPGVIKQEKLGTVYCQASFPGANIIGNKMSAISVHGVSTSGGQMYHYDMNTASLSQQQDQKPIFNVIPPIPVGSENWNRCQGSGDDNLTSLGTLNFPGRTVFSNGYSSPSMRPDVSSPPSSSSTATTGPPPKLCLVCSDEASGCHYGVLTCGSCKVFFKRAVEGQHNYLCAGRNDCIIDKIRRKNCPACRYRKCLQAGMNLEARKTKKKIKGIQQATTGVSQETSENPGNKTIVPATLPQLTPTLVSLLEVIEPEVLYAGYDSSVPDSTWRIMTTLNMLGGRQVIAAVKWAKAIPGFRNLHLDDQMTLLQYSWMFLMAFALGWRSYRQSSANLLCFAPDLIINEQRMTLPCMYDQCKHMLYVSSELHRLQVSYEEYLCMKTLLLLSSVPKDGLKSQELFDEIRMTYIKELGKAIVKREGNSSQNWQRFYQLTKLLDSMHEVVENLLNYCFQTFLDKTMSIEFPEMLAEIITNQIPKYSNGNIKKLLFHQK

[27] = test system: Mus musculus; assay: Ex vivo inhibition of 11beta-HSD1 in high fat diet-fed C57BL/6 mouse inguinal fat at 15 mg/kg, po measured at 8 hrs by ELISA; format: functional; settings: C57BL/6, 8 h
[28] = test system: Mus musculus; assay: Antiobesity activity in po dosed diet-induced obese mouse assessed as decrease in body weight administered via gavage BID for 13 days measured after day 13; format: functional, organism-based; in short: as §2
[29] = Terminal half life in cynomolgus monkey at 2 mg/kg, iv or 10 mg/kg, po; settings: in vivo, read-out: beta t1/2 (converted)
[30] = Bioavailability in cynomolgus monkey at 2 mg/kg, iv or 10 mg/kg, po; settings: in vivo
[31] = Volume of distribution at steady state in Beagle dog at 3 mg/kg, iv or 10 mg/kg, po; settings: in vivo, read-out: Vdss
[32] = Clearance in CD1 mouse at 5 mg/kg, iv or 30 mg/kg, po; format: ADME, organism-based; settings: in vivo; in short: as §1
[33] = test system: Mus musculus; assay: Antidiabetic activity in diet-induced obese mouse assessed as decrease in plasma insulin level at 25 to 50 mg/kg, po administered via gavage BID for 13 days measured after day 13 by glucose tolerance test; format: functional, organism-based; in short: as §2
[34] = Terminal half life in CD1 mouse at 5 mg/kg, iv or 30 mg/kg, po; format: ADME, organism-based; settings: in vivo, read-out: beta t1/2 (converted); in short: as §1
[35] = target: Cytochrome P450 2C9 (Homo sapiens, UniProt P11712); assay: Inhibition of CYP2C9; format: ADME
Chain of Cytochrome P450 2C9 (P11712 whole entry): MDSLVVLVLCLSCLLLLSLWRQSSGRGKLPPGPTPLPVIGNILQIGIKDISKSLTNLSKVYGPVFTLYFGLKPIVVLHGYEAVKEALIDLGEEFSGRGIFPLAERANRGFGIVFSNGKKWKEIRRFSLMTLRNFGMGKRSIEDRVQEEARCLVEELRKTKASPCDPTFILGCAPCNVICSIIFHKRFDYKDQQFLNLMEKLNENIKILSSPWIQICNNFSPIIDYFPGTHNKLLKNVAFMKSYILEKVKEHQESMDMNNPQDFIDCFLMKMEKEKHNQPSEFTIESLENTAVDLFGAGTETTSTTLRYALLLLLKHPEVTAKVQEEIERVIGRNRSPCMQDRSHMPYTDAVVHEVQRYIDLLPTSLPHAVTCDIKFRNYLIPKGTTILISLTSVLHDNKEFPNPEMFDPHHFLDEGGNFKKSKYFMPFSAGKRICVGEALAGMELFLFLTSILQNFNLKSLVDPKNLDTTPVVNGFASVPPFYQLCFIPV

[36] = test system: Mus musculus; assay: Antidiabetic activity in diet-induced obese mouse assessed as improvement of glucose tolerance at 5 mg/kg, QD for 13 days measured on day 14 after 12 hrs of fasting by glucose tolerance test
[37] = test system: Mus musculus; assay: Antidiabetic activity in diet-induced obese mouse assessed as decrease in plasma insulin level at 5 mg/kg administered QD via high fat-diet for 13 days measured after day 13 by glucose tolerance test; format: functional, organism-based; design: dose 5 mg/kg
In short: (§3)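 DIO male C57BL/6 mice (12 weeks high-fat diet), n = 11-12 per group. Rosiglitazone given in the high-fat chow at ~5 mg/kg/day for 13 or 14 days. Fed blood glucose by glucose meter and plasma insulin by radioimmunoassay before and at end of treatment. Body weight taken at end of treatment.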

[38] = test system: Mus musculus; assay: Antidiabetic activity in diet-induced obese mouse assessed as decrease in fed blood glucose level at 5 mg/kg administered QD via high fat-diet for 13 days measured after day 13 by glucose tolerance test; format: functional, organism-based; design: dose 5 mg/kg; in short: as §3
[39] = test system: Mus musculus; assay: Antiobesity activity in diet-induced obese mouse assessed as decrease in body weight at 5 mg/kg administered QD via high fat-diet for 13 days measured after day 13; format: functional, organism-based; design: dose 5 mg/kg; in short: as §3

CC(C)[C@@H]1SC(N[C@H]2C[C@@H]3CC[C@H]2C3)=NC1=O showed an Activity [1] of 39% and an Activity [2] of 39%.

For CC(C)[C@]1(C)SC(N[C@H]2C[C@@H]3CC[C@H]2C3)=NC1=O, the bioavailability [3] was 54%, the inhibition in vivo at 50 mg/kg [4] was 47% and the half-life [5] was 41.5 h. The IC50 [6] was greater than 15 µM, the inhibition [7] was “Active” and the Km [8] was greater than 100 µM. For the same compound, the bioavailability [9] was 50%, the IC50 [10] was greater than 10 µM and the Activity [11] was “Active”. The inhibition in vivo at 5 mg/kg [12] was 10%, the clearance [13] was 31.5 mL/min/kg and the inhibition in vivo at 5 mg/kg [14] was 33%. The Vd [15] was 0.98 L/kg, the inhibition in vivo at 15 mg/kg [16] was 55% and the IC50 [17] was greater than 15 µM. It also gave a clearance [18] of 22.7 mL/min/kg, a bioavailability [19] of 34% and an inhibition in vivo at 50 mg/kg [20] of 39%. For the same compound, the half-life [21] was 8.1 h, the IC50 [22] was greater than 15 µM and the Vd [23] was 1 L/kg. For the same compound, the IC50 [24] was greater than 15 µM, the clearance [25] was 15.7 mL/min/kg and the IC50 [26] was greater than 10 µM. The inhibition in vivo at 15 mg/kg [27] was 36%, the inhibition [28] was “Dose-dependent effect” and the half-life [29] was 0.6 h. It also gave a bioavailability [30] of 7%, a Vd [31] of 1.02 L/kg and a clearance [32] of 52.7 mL/min/kg. The inhibition [33] was “Active”, the half-life [34] was 15.6 h and the IC50 [35] was greater than 15 µM.

With CN(CCOc1ccc(CC2SC(=O)NC2=O)cc1)c1ccccn1 (centres undefined) the Activity [36] was “inactive”, the inhibition [37] was “Active” and the inhibition [38] was “Active”. For the same compound, the inhibition [39] was “inactive”.

Reference: ChEMBL document CHEMBL1155526, “Discovery of a potent, orally active 11beta-hydroxysteroid dehydrogenase type 1 inhibitor for clinical study: identification of (S)-2-((1S,2S,4R)-bicyclo[2.2.1]heptan-2-ylamino)-5-isopropyl-5-methylthiazol-4(5H)-one (AMG 221)” (J Med Chem, 2010)
